Data reported in article PMC10441415 (bioRxiv, 2023).
Several values for one entry are separate records, joined by “and”; a condition that tells them apart may be missing. Equal entries are not always repeated.

What was measured:
Mtb H37Rv [1] = tested on: Mtb H37Rv; parameters: species or system Mycobacterium tuberculosis; conditions: in vivo
Mtb H37Rv [2] = tested on: Mtb H37Rv; parameters: species or system Mycobacterium tuberculosis; conditions: in vivo; remark: listed apart in the source
[3] = tested on: lung inflammation of Mtb-infected mice; parameters: species or system BALB/c mice; conditions: mouse, in vivo
[4] = tested on: lung inflammation of Mtb-infected mice; parameters: species or system BALB/c mice; conditions: mouse, in vivo; remark: listed apart in the source
[5] = tested on: Nos2, Ifn-γ, Tnf-α, Cd38, Egr2; parameters: species or system BALB/c mice; conditions: mouse, in vivo
[6] = Single-dose plasma pharmacokinetics, intraperitoneal; type: in vivo, BALB/c mice; conditions: single IP dose, sampling up to 24 hours
Procedure, shortened: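 Female BALB/c mice, 9–11 weeks old, each received one intraperitoneal dose (5 or 10 mg/kg) of the test compound, a tin metalloporphyrin HO-1 inhibitor, in sodium phosphate buffer (pH 7.4 – 7.8). Blood was drawn from three mice per time point at 0.25, 0.5, 1, 2, 4, 8 and 24 h. Plasma was assayed by LC-MS/MS. t1/2, tmax, Cmax, AUClast and AUCInf came from noncompartmental analysis.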

[7] = mouse, in vivo, ip
[8] = tested on: human peripheral blood mononuclear cells; conditions: cited from earlier work
[9] = tested on: naive CD4+ and CD8+ T cells; conditions: via interactions with CD14+ monocytes in vitro; cited from earlier work
Mtb = conditions: C57BL/6 mice, chronic phase of infection; cited from earlier work
Mtb-infected U937 cells = conditions: cited from earlier work
[10] = chronic treatment, wild-type mice; cited from earlier work

| Structure (SMILES) | Additive effect on lung CFU when co-administered with SPaO (Mtb H37Rv [1]) | Enhancement of the bactericidal activity of RHZ (Mtb H37Rv [1]) | Mean lung log10 CFU count (±SD) at W2 (Mtb H37Rv [1]) [log10 CFU] | Mean lung log10 CFU count (±SD) at W4 (Mtb H37Rv [1]) [log10 CFU] | Mean lung log10 CFU count (±SD) at W6 (Mtb H37Rv [1]) [log10 CFU] | Reduction of mean lung bacillary burden relative to vehicle control (Mtb H37Rv [1]) [log10 CFU] | Lung bacillary burdens relative to the SPaO regimen (Mtb H37Rv [2]) | Microbiological relapse rates (Mtb H37Rv [2]) | Gross or histological lung pathology [3] | Lung/body weight ratio versus SPaO control regimen [4] | Cd38 expression in lung compared to any other treatment group [5] | Tnf-α expression in lung relative to vehicle [5] | Last time point with detectable blood concentrations [6] [h] | Tolerability [7] | Expression of pro-inflammatory cytokines [8] | Activation, proliferation, and maturation of naive CD4+ and CD8+ T cells [9] | Reduction of mean lung bacterial burden relative to vehicle control (Mtb H37Rv [1]) | Lung bacillary burden (Mtb) | Secretion of proinflammatory cytokines, including TNF-α (Mtb-infected U937 cells) | Tubulointerstitial inflammation and fibrosis [10] |
| --- | --- | --- | --- | --- | --- | --- | --- | --- | --- | --- | --- | --- | --- | --- | --- | --- | --- | --- | --- | --- |
| CCC1=C(C)c2cc3[n-]c(cc4[n-]c(cc5nc(cc1n2)C(C)=C5CC)c(C)c4CCC(=O)O)c(CCC(=O)O)c3C.[Cl-].[Cl-].[Sn+4] [SnMP, stannsoporfin] | neither SnPP nor SnMP adjunctive therapy showed an additive effect | did not significantly enhance | 5.73 ± 0.22 | 5.36 ± 0.31 | 5.98 ± 0.06 | 0.67 | did not significantly alter | did not reduce microbiological relapse rates | did not significantly alter | did not differ statistically | significantly higher expression | reduced expression | 8 | well tolerated | induces the expression of pro-inflammatory cytokines | induce the activation, proliferation, and maturation | – | – | – | – |
| C=Cc1c2[n-]c(c1C)/C=c1\[n-]/c(c(C)c1C=C)=C\c1[n-]c(c(CCC(=O)O)c1C)C=c1[n-]/c(c(C)c1CCC(=O)O)=C\2.[Sn+4] [SnPP, tin-protoporphyrin IX] | neither SnPP nor SnMP adjunctive therapy showed an additive effect | did not significantly enhance | 5.52 ± 0.29 | 5.30 ± 0.30 | 5.30 ± 0.19 | 0.88 | – | – | – | – | – | – | 8 | – | – | – | 1.2 log10 CFU and 1.1 log10 CFU | reduced the lung bacillary burden alone | reduced the secretion of proinflammatory cytokines | can induce tubulointerstitial inflammation and fibrosis |
